According to ChEMBL document CHEMBL1153560, “In vitro activities of doripenem and six comparator drugs against 423 aerobic and anaerobic bacterial isolates from infected diabetic foot wounds” (2008):
≈ marks a conversion by molar mass, not a printed value.

Columns and labels:
Type in all cases: functional
[1] = test system: Clostridium cadaveris; test: Antibacterial activity against Clostridium cadaveris isolated from patient with diabetic foot infection after 44 to 48 hrs by agar dilution method
Outline: (§1)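 CLSI M11-A7 agar dilution: serial twofold drug dilutions made on the test day and added to molten agar. Spots of 10^5 CFU were applied by replicator, with drug-free control plates inoculated before and after each set. Incubation was 44 to 48 h at 37°C in an anaerobic chamber. MIC was the lowest concentration giving no growth or a marked change in growth versus controls.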

[2] = test system: Anaerococcus prevotii; test: Antibacterial activity against Anaerococcus prevotii isolated from patient with diabetic foot infection after 44 to 48 hrs by agar dilution method; outline: as §1
[3] = test system: Parvimonas micra; test: Antibacterial activity against Peptostreptococcus micros isolated from patient with diabetic foot infection after 44 to 48 hrs by agar dilution method; outline: as §1
[4] = test system: Corynebacterium amycolatum; test: Antibacterial activity against Corynebacterium amycolatum isolated from patient with diabetic foot infection assessed as percent resistant isolates after 48 hrs by broth microdilution method
Outline: (§2)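 Isolates subcultured on Trypticase soy blood agar. Broth microdilution in cation-adjusted Mueller-Hinton broth with lysed horse blood, using in-house twofold dilution trays stored at −70°C. Inoculum from overnight colonies at about 5 × 10^5 CFU/ml final. Read after 18 to 24 h at 37°C, up to 48 h for some Corynebacterium strains.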

[5] = test system: Corynebacterium urealyticum; test: Antibacterial activity against Corynebacterium urealyticum isolated from patient with diabetic foot infection assessed as percent resistant isolates after 48 hrs by broth microdilution method; outline: as §2
[6] = test system: Bacteroides caccae; test: Antibacterial activity against Bacteroides caccae isolated from patient with diabetic foot infection after 44 to 48 hrs by agar dilution method; outline: as §1
[7] = test system: Bacteroides stercoris; test: Antibacterial activity against Bacteroides stercoris isolated from patient with diabetic foot infection after 44 to 48 hrs by agar dilution method; outline: as §1
[8] = test system: Streptococcus dysgalactiae subsp. equisimilis; test: Antibacterial activity against Streptococcus dysgalactiae subsp. equisimilis isolated from patient with diabetic foot infection assessed as percent resistant isolates after 18 to 24 hrs by broth microdilution method
Outline: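 Streptococci subcultured on Trypticase soy blood agar and tested by broth microdilution in cation-adjusted Mueller-Hinton broth with lysed horse blood. In-house twofold dilution trays stored at −70°C. About 5 × 10^5 CFU/ml final inoculum from overnight colonies. Read after 18 to 24 h at 37°C.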

[9] = test system: Bacteroides caccae; test: Antibacterial activity against Bacteroides caccae isolated from patient with diabetic foot infection assessed as percent resistant isolates after 44 to 48 hrs by agar dilution method
Outline: (§3)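 Agar dilution per CLSI M11-A7. Twofold drug dilutions made on the test day and added to molten agar. Replicator-applied inoculum of 10^5 CFU/spot. Drug-free control plates inoculated before and after each drug set. Incubation at 37°C for 44 to 48 h, anaerobic chamber. MIC taken as the lowest concentration giving no growth or a marked change in growth versus controls.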

[10] = test system: Bacteroides ovatus; test: Antibacterial activity against Bacteroides ovatus isolated from patient with diabetic foot infection assessed as percent resistant isolates after 44 to 48 hrs by agar dilution method; outline: as §3
[11] = test system: Phocaeicola vulgatus; test: Antibacterial activity against Bacteroides vulgatus isolated from patient with diabetic foot infection after 44 to 48 hrs by agar dilution method; outline: as §1
[12] = test system: Porphyromonas somerae; test: Antibacterial activity against Porphyromonas somerae isolated from patient with diabetic foot infection after 44 to 48 hrs by agar dilution method; outline: as §1
[13] = test system: Bacteroides uniformis; test: Antibacterial activity against Bacteroides uniformis isolated from patient with diabetic foot infection assessed as percent resistant isolates after 44 to 48 hrs by agar dilution method; outline: as §3
[14] = test system: Phocaeicola vulgatus; test: Antibacterial activity against Bacteroides vulgatus isolated from patient with diabetic foot infection assessed as percent resistant isolates after 44 to 48 hrs by agar dilution method; outline: as §3
[15] = test system: Parabacteroides distasonis; test: Antibacterial activity against Parabacteroides distasonis isolated from patient with diabetic foot infection assessed as percent resistant isolates after 44 to 48 hrs by agar dilution method; outline: as §3
[16] = test system: Parabacteroides merdae; test: Antibacterial activity against Parabacteroides merdae isolated from patient with diabetic foot infection assessed as percent resistant isolates after 44 to 48 hrs by agar dilution method; outline: as §3
[17] = test system: Corynebacterium minutissimum; test: Antibacterial activity against Corynebacterium minutissimum isolated from patient with diabetic foot infection after 48 hrs by broth microdilution method
Outline: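 Isolates were subcultured on Trypticase soy blood agar. Broth microdilution used cation-adjusted Mueller-Hinton broth with lysed horse blood, in-house trays of twofold drug dilutions stored at −70°C. Colonies from overnight growth gave a final inoculum of about 5 × 10^5 CFU/ml. Trays were read after 18 to 24 h at 37°C, up to 48 h for some strains.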

[18] = test system: Staphylococcus aureus; test: Antibacterial activity against methicillin-sensitive Staphylococcus aureus isolated from patient with diabetic foot infection after 18 to 24 hrs by broth microdilution method
Outline: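 Subcultured on Trypticase soy blood agar, then broth microdilution in cation-adjusted Mueller-Hinton broth. Trays were made in-house with serial twofold drug dilutions and stored at −70°C. Inoculum was colonies from overnight growth, final approximately 5 × 10^5 CFU/ml. MIC was read after 18 to 24 h at 37°C. QC strains: S. aureus ATCC 29213 and E. coli ATCC 25922.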

[19] = test system: Enterocloster clostridioformis; test: Antibacterial activity against Clostridium clostridioforme isolated from patient with diabetic foot infection assessed as percent resistant isolates after 44 to 48 hrs by agar dilution method; outline: as §3
[20] = test system: Lacrimispora sphenoides; test: Antibacterial activity against Clostridium sphenoides isolated from patient with diabetic foot infection assessed as percent resistant isolates after 44 to 48 hrs by agar dilution method; outline: as §3
[21] = test system: Finegoldia magna; test: Antibacterial activity against Finegoldia magna isolated from patient with diabetic foot infection assessed as percent resistant isolates after 44 to 48 hrs by agar dilution method; outline: as §3
[22] = test system: Escherichia coli; test: Antibacterial activity against Escherichia coli isolated from patient with diabetic foot infection assessed as percent resistant isolates after 18 to 24 hrs by broth microdilution method
Outline: (§4)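 Aerobes subcultured on Trypticase soy blood agar, then broth microdilution in cation-adjusted Mueller-Hinton broth. Trays prepared in-house with twofold dilutions and stored at −70°C. Overnight colonies suspended to about 5 × 10^5 CFU/ml final. Read after 18 to 24 h at 37°C. QC strains included S. aureus ATCC 29213 and E. coli ATCC 25922.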

[23] = test system: Enterobacter cloacae; test: Antibacterial activity against Enterobacter cloacae isolated from patient with diabetic foot infection assessed as percent resistant isolates after 18 to 24 hrs by broth microdilution method; outline: as §4
[24] = test system: Klebsiella pneumoniae; test: Antibacterial activity against Klebsiella pneumoniae isolated from patient with diabetic foot infection assessed as percent resistant isolates after 18 to 24 hrs by broth microdilution method; outline: as §4
[25] = test system: Proteus mirabilis; test: Antibacterial activity against Proteus mirabilis isolated from patient with diabetic foot infection assessed as percent resistant isolates after 18 to 24 hrs by broth microdilution method; outline: as §4
[26] = test system: Proteus mirabilis; test: Antibacterial activity against Proteus mirabilis isolated from patient with diabetic foot infection after 18 to 24 hrs by broth microdilution method
Outline: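 Isolates were subcultured on Trypticase soy blood agar and tested by broth microdilution in cation-adjusted Mueller-Hinton broth. In-house trays of twofold drug dilutions were stored at −70°C. Overnight colonies gave a final inoculum of about 5 × 10^5 CFU/ml. Plates were read after 18 to 24 h at 37°C.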

| Structure (SMILES) | MIC50 [1] [µg/mL] | MIC90 [1] [µg/mL] | MIC50 [2] [µg/mL] | MIC90 [2] [µg/mL] | MIC50 [3] [µg/mL] | MIC90 [3] [µg/mL] | MIC50 [6] [µg/mL] | MIC90 [6] [µg/mL] | MIC50 [7] [µg/mL] | MIC90 [7] [µg/mL] | Activity [8] [%] | Activity [9] [%] | Activity [10] [%] | MIC50 [11] [µg/mL] | MIC90 [11] [µg/mL] | MIC50 [12] [µg/mL] | MIC90 [12] [µg/mL] | Activity [13] [%] | Activity [14] [%] | Activity [15] [%] | other results |
| --- | --- | --- | --- | --- | --- | --- | --- | --- | --- | --- | --- | --- | --- | --- | --- | --- | --- | --- | --- | --- | --- |
| CCC[C@@H]1C[C@@H](C(=O)N[C@@H]([C@H]2O[C@H](SC)[C@H](O)[C@@H](O)[C@H]2O)[C@H](C)Cl)N(C)C1 [CLINDAMYCIN] | 0.5 (≈ 1.18 µM) | 16 (≈ 37.6 µM) | 0.125 (≈ 0.294 µM) | 64 (≈ 151 µM) | 0.125 (≈ 0.294 µM) | 0.5 (≈ 1.18 µM) | 2 (≈ 4.71 µM) | > 64 | 2 (≈ 4.71 µM) | > 64 | 13 | 20 | 20 | 2 (≈ 4.71 µM) | > 64 | ≤ 0.03 | 64 (≈ 151 µM) | 20 | 20 | 20 | Activity [4]: 100%; Activity [5]: 100%; Activity [16]: 20%; MIC50 [17]: > 64 µg/mL; MIC90 [17]: > 64 µg/mL; MIC50 [18]: 0.125 µg/mL (≈ 0.294 µM); MIC90 [18]: 0.25 µg/mL (≈ 0.588 µM); Activity [19]: 23%; Activity [20]: 23%; Activity [21]: 0% |
| C[C@@H](O)[C@H]1C(=O)N2C(C(=O)O)=C(S[C@@H]3CN[C@H](CNS(N)(=O)=O)C3)[C@H](C)[C@H]12 [DORIPENEM] | 0.06 (≈ 0.143 µM) | 1 (≈ 2.38 µM) | ≤ 0.015 | 0.06 (≈ 0.143 µM) | 0.06 (≈ 0.143 µM) | 0.25 (≈ 0.595 µM) | 0.25 (≈ 0.595 µM) | 1 (≈ 2.38 µM) | 0.25 (≈ 0.595 µM) | 1 (≈ 2.38 µM) | 0 | 0 | 0 | 0.25 (≈ 0.595 µM) | 1 (≈ 2.38 µM) | ≤ 0.015 | 0.03 (≈ 0.0713 µM) | 0 | 0 | 0 | Activity [22]: 0%; Activity [23]: 0%; Activity [24]: 0%; Activity [25]: 0%; Activity [16]: 0%; MIC50 [26]: 0.125 µg/mL (≈ 0.297 µM); MIC90 [26]: 0.25 µg/mL (≈ 0.595 µM); MIC50 [17]: 1 µg/mL (≈ 2.38 µM); MIC90 [17]: 8 µg/mL (≈ 19 µM); MIC50 [18]: 0.03 µg/mL (≈ 0.0713 µM); MIC90 [18]: 0.03 µg/mL (≈ 0.0713 µM); Activity [19]: 0%; Activity [20]: 0%; Activity [21]: 0% |
| C[C@@H](O)[C@H]1C(=O)N2C(C(=O)O)=C(S[C@@H]3CN[C@H](C(=O)Nc4cccc(C(=O)O)c4)C3)[C@H](C)[C@H]12 [ERTAPENEM] | 0.25 (≈ 0.526 µM) | 2 (≈ 4.21 µM) | 0.125 (≈ 0.263 µM) | 0.25 (≈ 0.526 µM) | 0.25 (≈ 0.526 µM) | 0.5 (≈ 1.05 µM) | 1 (≈ 2.1 µM) | 2 (≈ 4.21 µM) | 1 (≈ 2.1 µM) | 2 (≈ 4.21 µM) | 0 | 0 | 0 | 1 (≈ 2.1 µM) | 2 (≈ 4.21 µM) | ≤ 0.015 | 0.06 (≈ 0.126 µM) | 0 | 0 | 0 | Activity [22]: 0%; Activity [23]: 0%; Activity [24]: 0%; Activity [25]: 0%; Activity [16]: 0%; MIC50 [26]: ≤ 0.015 µg/mL; MIC90 [26]: 0.25 µg/mL (≈ 0.526 µM); MIC50 [17]: 1 µg/mL (≈ 2.1 µM); MIC90 [17]: 32 µg/mL (≈ 67.3 µM); MIC50 [18]: 0.125 µg/mL (≈ 0.263 µM); MIC90 [18]: 0.25 µg/mL (≈ 0.526 µM); Activity [19]: 0%; Activity [20]: 0%; Activity [21]: 0% |
